According to ChEMBL document CHEMBL1759837, “Studies on chemical modification and biology of a natural product, gambogic acid (III): determination of the essential pharmacophore for biological activity” (Eur J Med Chem, 2011):
Active and inactive are the calls of the source. No cut-off for these calls is given here.

Legend:
[1] = test system: Mus musculus; test: Toxicity in Kunming mouse xenografted with human HepG2 cells assessed as irritation on vein vascular at 12.5 to 50 mg/kg, iv administered 24 hrs after tumor implantation one dose per two day for total of four treatment measured after 24 hrs last postdose; assay type: organism-based; design: dose 12.5-50 mg/kg, route intravenous; settings: in vivo
[2] = test system: MCF7; test: Antiproliferative activity against human MCF7 cells after 24 hrs by MTT assay; assay type: functional, cell-based; settings: MCF7, 24 h
In short: (§1)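 Cells grown at 37 °C in humidified 5% CO2 with benzylpenicillin and streptomycin. Compounds came from 0.01 mol/L DMSO stocks and were tested at eight two-fold dilutions in triplicate, with medium-only controls, for 24 h. MTT absorbance was read at 570 nm. Survival = A_treatment/A_control × 100. IC50 is the concentration giving 50% viability inhibition, as the mean of two separate experiments.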

[3] = test system: BGC-823; test: Antiproliferative activity against human BGC823 cells after 24 hrs by MTT assay; assay type: functional, cell-based; settings: BGC-823, 24 h; in short: as §1
[4] = test system: SMMC-7721; test: Antiproliferative activity against human SMMC7721 cells after 24 hrs by MTT assay; assay type: functional, cell-based; settings: SMMC-7721, 24 h; in short: as §1
[5] = test system: HepG2; test: Antiproliferative activity against human HepG2 cells after 24 hrs by MTT assay; assay type: functional, cell-based; settings: HepG2, 24 h
In short: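 Tetrazolium MTT viability test; cells exposed to compound 24 h, absorbance read at 570 nm. Survival ratio = A treated / A control × 100%; IC50 is the concentration giving 50% loss of viability. Eight concentrations in two-fold dilutions, triplicate wells, mean of two separate experiments. Compounds dissolved in DMSO (0.01 mol/L stock); control wells received medium only.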

[6] = test system: HepG2; test: Induction of apoptosis in human HepG2 cells assessed as viable cells at 1 uM after 24 hrs using annexin V-propidium iodide staining by flow cytometry (reference value: 93.2%); assay type: functional; settings: HepG2, 24 h, read-out: Activity
[7] = test system: HepG2; test: Induction of apoptosis in human HepG2 cells assessed as early apoptotic cells at 1 uM after 24 hrs using annexin V-propidium iodide staining by flow cytometry (reference value: 3%); assay type: functional
[8] = test system: HepG2; test: Induction of apoptosis in human HepG2 cells assessed as late apoptotic cells at 1 uM after 24 hrs using annexin V-propidium iodide staining by flow cytometry (reference value: 3.4%); assay type: functional
[9] = test system: HepG2; test: Induction of apoptosis in human HepG2 cells assessed as pre-necrotic cells at 1 uM after 24 hrs using annexin V-propidium iodide staining by flow cytometry (reference value: 0.5%); assay type: functional
[10] = test system: HepG2; test: Induction of apoptosis in human HepG2 cells assessed as viable cells at 2 uM after 24 hrs using annexin V-propidium iodide staining by flow cytometry (reference value: 93.2%); assay type: functional; settings: HepG2, 24 h, read-out: Activity
[11] = test system: HepG2; test: Induction of apoptosis in human HepG2 cells assessed as early apoptotic cells at 2 uM after 24 hrs using annexin V-propidium iodide staining by flow cytometry (reference value: 3%); assay type: functional
[12] = test system: HepG2; test: Induction of apoptosis in human HepG2 cells assessed as late apoptotic cells at 2 uM after 24 hrs using annexin V-propidium iodide staining by flow cytometry (reference value: 3.4%); assay type: functional
[13] = test system: HepG2; test: Induction of apoptosis in human HepG2 cells assessed as pre-necrotic cells at 2 uM after 24 hrs using annexin V-propidium iodide staining by flow cytometry (reference value: 0.5%); assay type: functional
[14] = test system: HepG2; test: Induction of apoptosis in human HepG2 cells assessed as viable cells at 4 uM after 24 hrs using annexin V-propidium iodide staining by flow cytometry (reference value: 93.2%); assay type: functional; settings: HepG2, 24 h, read-out: Activity
[15] = test system: HepG2; test: Induction of apoptosis in human HepG2 cells assessed as early apoptotic cells at 4 uM after 24 hrs using annexin V-propidium iodide staining by flow cytometry (reference value: 3%); assay type: functional
[16] = test system: HepG2; test: Induction of apoptosis in human HepG2 cells assessed as late apoptotic cells at 4 uM after 24 hrs using annexin V-propidium iodide staining by flow cytometry (reference value: 3.4%); assay type: functional
[17] = test system: HepG2; test: Induction of apoptosis in human HepG2 cells assessed as pre-necrotic cells at 4 uM after 24 hrs using annexin V-propidium iodide staining by flow cytometry (reference value: 0.5%); assay type: functional
[18] = test system: HepG2; test: Cell cycle arrest in human HepG2 cells assessed as accumulation at G2/M phase at 1 uM after 24 hrs using propidium iodide by Flow cytometry; assay type: functional, cell-based
In short: (§2)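 HepG2 cells synchronised by 24 h serum starvation, then treated 24 h at 1, 2 or 4 µM. Cells fixed overnight in 70% ethanol at 4 °C and stained 15 min at 37 °C in the dark with hypotonic PI solution (0.1% sodium citrate, 0.1% Triton X-100, 0.05 mg/ml PI, 0.01 mg/ml RNase). DNA content measured by flow cytometry.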

[19] = test system: HepG2; test: Cell cycle arrest in human HepG2 cells assessed as accumulation at G2/M phase at 2 uM after 24 hrs using propidium iodide by Flow cytometry; assay type: functional, cell-based; in short: as §2
[20] = test system: HepG2; test: Cell cycle arrest in human HepG2 cells assessed as accumulation at G2/M phase at 4 uM after 24 hrs using propidium iodide by Flow cytometry; assay type: functional, cell-based; in short: as §2
[21] = test system: HepG2; test: Induction of apoptosis in human HepG2 cells assessed as decrease in bcl-2 expression at 1 uM after 24 hrs by Western blot analysis; assay type: functional, cell-based
In short: (§3)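 HepG2 cells treated 24 h at 1, 2 or 4 µM. Lysed in Tris-Cl pH 6.8 buffer containing SDS, glycerol, β-mercaptoethanol, PMSF and aprotinin; cleared at 12 000 × g, 15 min, 4 °C. Protein measured by BCA. Samples run on 15% SDS-PAGE, transferred to PVDF, probed overnight at 4 °C with primary antibodies against bcl-2, bax and pro-caspase-3, then IRDye 800 secondary 1 h at 37 °C.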

[22] = test system: HepG2; test: Induction of apoptosis in human HepG2 cells assessed as decrease in bcl-2 expression at 2 uM after 24 hrs by Western blot analysis; assay type: functional, cell-based; in short: as §3
[23] = test system: HepG2; test: Induction of apoptosis in human HepG2 cells assessed as decrease in bcl-2 expression at 4 uM after 24 hrs by Western blot analysis; assay type: functional, cell-based; in short: as §3
[24] = test system: HepG2; test: Induction of apoptosis in human HepG2 cells assessed as decrease in pro-caspase-3 expression at 1 uM after 24 hrs by Western blot analysis; assay type: functional, cell-based; in short: as §3
[25] = test system: HepG2; test: Induction of apoptosis in human HepG2 cells assessed as decrease in pro-caspase-3 expression at 2 uM after 24 hrs by Western blot analysis; assay type: functional, cell-based; in short: as §3
[26] = test system: HepG2; test: Induction of apoptosis in human HepG2 cells assessed as decrease in pro-caspase-3 expression at 4 uM after 24 hrs by Western blot analysis; assay type: functional, cell-based; in short: as §3
[27] = test system: HepG2; test: Induction of apoptosis in human HepG2 cells assessed as effect on bax protein expression at 1 uM after 24 hrs by Western blot analysis; assay type: functional, cell-based; in short: as §3
[28] = test system: HepG2; test: Induction of apoptosis in human HepG2 cells assessed as effect on bax protein expression at 2 uM after 24 hrs by Western blot analysis; assay type: functional, cell-based; in short: as §3
[29] = test system: HepG2; test: Induction of apoptosis in human HepG2 cells assessed as effect on bax protein expression at 4 uM after 24 hrs by Western blot analysis; assay type: functional, cell-based; in short: as §3
[30] = test system: HepG2; test: Induction of apoptosis in human HepG2 cells assessed as activation of caspase 3 at 1 to 4 uM after 24 hrs by colorimetric assay relative to control; assay type: functional
In short: (§4)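 Kit colorimetric caspase-3 test. HepG2 cells treated at 1, 2 or 4 µM for 24 h at 37 °C, then lysed on ice 20 min and centrifuged. Supernatant containing 200 µg total protein incubated with Ac-DEVD-pNA 4 h at 37 °C; absorbance read at 405 nm. Fold activity = OD treated / OD control; mean ± SD, t-test.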

[31] = test system: HepG2; test: Induction of apoptosis in human HepG2 cells assessed as activation of caspase 3 after 24 hrs by colorimetric assay; assay type: functional, cell-based; in short: as §4
[32] = test system: Mus musculus; test: Toxicity in Kunming mouse xenografted with human HepG2 cells assessed as change in body weight at 12.5 mg/kg, iv administered 24 hrs after tumor implantation one dose per two day for total of four treatment measured after 24 hrs last postdose (reference value: 20.20 +/- 1.99 g); assay type: organism-based; design: dose 12.5 mg/kg, route intravenous; settings: in vivo
[33] = test system: Mus musculus; test: Toxicity in Kunming mouse xenografted with human HepG2 cells assessed as change in body weight at 25 mg/kg, iv administered 24 hrs after tumor implantation one dose per two day for total of four treatment measured after 24 hrs last postdose (reference value: 20.20 +/- 1.14 g); assay type: organism-based; design: dose 25 mg/kg, route intravenous; settings: in vivo
[34] = test system: HepG2; test: Induction of apoptosis in human HepG2 cells assessed as cell distortion at 4 uM after 24 hrs using by inverted light microscopy; assay type: functional, cell-based
In short: (§5)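 HepG2 cells seeded at 1 × 10⁵ cells/well and treated 24 h at 1, 2 or 4 µM. Living cells first viewed under inverted light microscope (×200). Cells then fixed 20 min in 4% paraformaldehyde, stained 10 min with DAPI (1 mg/ml) and examined by fluorescence microscopy (×400, 340 nm excitation) for nuclear changes and apoptotic bodies.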

[35] = test system: HepG2; test: Induction of apoptosis in human HepG2 cells assessed as cell membrane blebbing and shrinkage at 4 uM after 24 hrs using by inverted light microscopy; assay type: functional, cell-based; in short: as §5
[36] = test system: HepG2; test: Induction of apoptosis in human HepG2 cells assessed as large proportion of cell became round in shape at 4 uM after 24 hrs […] by inverted light microscopy; assay type: functional, cell-based; in short: as §5
[37] = test system: HepG2; test: Induction of apoptosis in human HepG2 cells assessed as induction of cell integrity at 1 uM after 24 hrs by light microscopy; assay type: functional, cell-based; in short: as §5
[38] = test system: HepG2; test: Induction of apoptosis in human HepG2 cells assessed as appearance of necrosis at 4 uM after 24 hrs by light microscopy; assay type: functional, cell-based; in short: as §5
[39] = test system: HepG2; test: Induction of apoptosis in human HepG2 cells assessed as nuclear condensation at 1 to 4 uM after 24 hrs using DAPI staining by fluorescent microscopy; assay type: functional, cell-based; in short: as §5
[40] = test system: HepG2; test: Induction of apoptosis in human HepG2 cells assessed as appearance of apoptotic bodies at 1 to 4 uM after 24 hrs using DAPI staining by fluorescent microscopy; assay type: functional, cell-based; in short: as §5
[41] = test system: HepG2; test: Induction of apoptosis in human HepG2 cells assessed as bright condensed chromatin in nuclei at 1 uM after 24 hrs by fluorescence microscopy
[42] = test system: Heps hepatoma (Mus musculus); test: Antitumor activity against murine Heps hepatoma cells transplanted in iv dosed Kunming mouse assessed as tumor growth inhibition administered 24 hrs after tumor implantation one dose per two day for total of four treatment measured after 24 hrs last postdose
[43] = test system: Mus musculus; test: Toxicity in Kunming mouse xenografted with human HepG2 cells assessed as change in body weight at 50 mg/kg, iv administered 24 hrs after tumor implantation one dose per two day for total of four treatment measured after 24 hrs last postdose (reference value: 19.10 +/- 1.29 g); settings: in vivo
[44] = test system: Heps hepatoma (Mus musculus); test: Antitumor activity against murine Heps hepatoma cells transplanted in Kunming mouse assessed as tumor growth inhibition at 25 mg/kg, iv administered 24 hrs after tumor implantation one dose per two day for total of four treatment measured after 24 hrs last postdose relative to control
[45] = test system: Heps hepatoma (Mus musculus); test: Antitumor activity against murine Heps hepatoma cells transplanted in Kunming mouse assessed as tumor growth inhibition at 50 mg/kg, iv administered 24 hrs after tumor implantation one dose per two day for total of four treatment measured after 24 hrs last postdose relative to control
[46] = test system: Heps hepatoma (Mus musculus); test: Antitumor activity against murine Heps hepatoma cells transplanted in Kunming mouse assessed as tumor growth inhibition at 12.5 mg/kg, iv administered 24 hrs after tumor implantation one dose per two day for total of four treatment measured after 24 hrs last postdose relative to control

## CC(C)=CCC12OC(C)(C)C3CC(C=C4C(=O)c5c(O)cccc5OC431)C2=O (stereo unspecified)
[1]
  Activity: Non-toxic
[2]
  IC50: 9.16 µM
[3]
  IC50: 3.59 µM
[4]
  IC50: 8.06 µM
[5]
  IC50: 2.37 µM
[6]
  viability at 1 µM: 86.3%
[7]
  Activity: 8.1%
[8]
  Activity: 4.8%
[9]
  Activity: 0.8%
[10]
  viability at 2 µM: 71.9%
[11]
  Activity: 18.9%
[12]
  Activity: 8.1%
[13]
  Activity: 1.1%
[14]
  viability at 4 µM: 68.2%
[15]
  Activity: 23.3%
[16]
  Activity: 7.4%
[17]
  Activity: 1.1%
[18]
  Activity: Active
[19]
  Activity: Active
[20]
  Activity: Active
[21]
  Activity: Active
[22]
  Activity: Active
[23]
  Activity: Active
[24]
  Activity: Active
[25]
  Activity: Active
[26]
  Activity: Active
[27]
  Activity: inactive
[28]
  Activity: inactive
[29]
  Activity: inactive
[30]
  fold change (FC): 3
[31]
  Activity: Dose-dependent effect
[32]
  Activity: 26.3 g
[33]
  Activity: 29.4 g
[34]
  Activity: Active
[35]
  Activity: Active
[36]
  Activity: Active
[37]
  Activity: Active
[38]
  Activity: Active
[39]
  Activity: Active
[40]
  Activity: Active
[41]
  Activity: Active
[42]
  inhibition: Dose-dependent effect
[43]
  Activity: 24.7 g
[44]
  inhibition in vivo at 25 mg/kg: 32.3%
[45]
  inhibition in vivo at 50 mg/kg: 49.2%
[46]
  inhibition in vivo at 12.5 mg/kg: 14.9%
